{
  "source": "paper PMC11352836",
  "about": "(Science Advances, 2024)",
  "key": {"[1]": {"details": "cited from earlier work"}, "ENL [2]": {"target": "T1, ENL (Homo sapiens, UniProt Q03111)", "T1 sequence (Q03111 1-559)": "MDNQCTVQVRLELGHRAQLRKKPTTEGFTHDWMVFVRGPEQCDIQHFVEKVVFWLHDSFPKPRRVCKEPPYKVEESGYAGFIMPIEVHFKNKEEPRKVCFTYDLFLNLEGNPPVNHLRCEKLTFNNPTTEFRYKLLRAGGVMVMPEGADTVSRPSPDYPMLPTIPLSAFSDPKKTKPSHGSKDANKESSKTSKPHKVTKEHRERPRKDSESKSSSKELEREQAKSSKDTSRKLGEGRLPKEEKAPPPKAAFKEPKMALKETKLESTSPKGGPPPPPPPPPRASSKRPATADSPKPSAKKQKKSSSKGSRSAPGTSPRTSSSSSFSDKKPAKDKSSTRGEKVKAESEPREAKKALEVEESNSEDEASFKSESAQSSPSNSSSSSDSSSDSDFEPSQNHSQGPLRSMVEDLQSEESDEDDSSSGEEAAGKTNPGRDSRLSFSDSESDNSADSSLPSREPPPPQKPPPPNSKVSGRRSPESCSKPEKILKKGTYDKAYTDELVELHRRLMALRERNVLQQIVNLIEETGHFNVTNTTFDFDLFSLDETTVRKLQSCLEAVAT", "format": "cell-based", "details": "MV4;11 cells pretreated 1 hour, then 100 nM MS41 for 2 hours", "outline": "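MV4;11 cells were pretreated 1 h with graded concentrations of a YEATS-domain ligand, a VHL ligand, proteasome inhibitor MG132, or neddylation inhibitor MLN4924, then given 100 nM test compound for 2 h. Separately, control-sgRNA or VHL-sgRNA MV4;11 cells got graded test compound for 24 h. ENL and VHL were read by immunoblot.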"}, "RS4;11 cells": {"test_system": "RS4;11 cells", "assay": "Cell viability assay", "format": "cell-based, human", "details": "RS4;11, 6 days"}, "MV4;11 cells [3]": {"test_system": "MV4;11 cells", "assay": "RT-qPCR of ENL target genes and ENL in MV4", "format": "cell-based, human", "details": "MV4;11, 24 hours"}, "MV4;11 cells [4]": {"test_system": "MV4;11 cells", "assay": "Cell cycle and apoptosis assay", "format": "cell-based, human", "details": "MV4;11, 100 nM", "outline": "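Cells were harvested at set time points. For cell cycle, cells in HBSS/2% FBS were fixed with dropwise ice-cold 70% ethanol and stained with DAPI. For apoptosis, cells were PBS-washed at 1×10^6 cells/ml in binding buffer, stained with FITC-annexin V plus propidium iodide for 15 min at RT, and run on flow cytometry within 1 h.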"}, "MV4;11 cells [5]": {"test_system": "MV4;11 cells", "assay": "Cell viability assay", "format": "cell-based, human", "details": "MV4;11, 6 days"}, "KASUMI1 cells": {"test_system": "KASUMI1 cells", "assay": "Colony formation assay", "format": "cell-based, human", "details": "KASUMI1, 100 nM, 10 days"}, "SEMK2 cells": {"test_system": "SEMK2 cells", "assay": "Cell viability assay", "format": "cell-based, human", "details": "SEMK2, 6 days"}, "MV4;11 cells [6]": {"test_system": "MV4;11 cells", "assay": "MS-based global quantitative", "format": "cell-based, human", "details": "MV4;11, 100 nM, 2 or 6 hours; cutoff P value <0.05 and fold change >1.5", "outline": "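MV4;11 cells (10^6 per sample, three biological replicates) were exposed to 100 nM test compound or DMSO for 2 or 6 h. Pellets were solubilised in 8 M urea/50 mM Tris pH 8.0, reduced with 5 mM DTT and alkylated with 15 mM iodoacetamide. After fourfold dilution, samples were digested with trypsin (1:100, overnight, RT), desalted on C18 and analysed by nanoLC-MS. Proteins with ≥2 razor+unique peptides were compared by two-sample t test.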"}, "MV4;11 cells [7]": {"test_system": "MV4;11 cells", "assay": "RNA-seq analysis in MV4", "format": "cell-based, human", "details": "MV4;11, 6 and 24 hours"}, "HEK293 cells": {"test_system": "HEK293 cells", "assay": "RT-qPCR of HOXA11 and HOXA13 in HEK293 cells expressing ENL mutants", "format": "cell-based, human", "details": "HEK293 stable cells, 100 nM, 72 hours", "outline": "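HEK293 stable lines expressing ENL mutants were treated with DMSO, 100 nM test compound or 100 nM controls for 72 h. HOXA11 and HOXA13 mRNA was measured by RT-qPCR in three independent experiments, reported as mean ± SEM with Student's t test.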"}, "ENL [8]": {"target": "T1, ENL", "assay": "Endogenous ENL degradation by immunoblotting in human leukemia cell lines", "format": "cell-based", "details": "MV4;11 cells; 1 nM to 10 μM, 6 and 24 hours", "outline": "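MV4;11 and Jurkat cells were treated with DMSO or graded test-compound concentrations for 6 or 24 h. Cells were lysed in Tris/250 mM NaCl/0.5% Triton X-100/glycerol buffer with DTT and protease inhibitors. Bradford-equalised lysates were immunoblotted for ENL, with β-actin as loading control.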"}, "ENL YEATS domain": {"target": "T2, ENL YEATS domain (Homo sapiens, UniProt Q03111)", "T2 sequence (Q03111 1-145)": "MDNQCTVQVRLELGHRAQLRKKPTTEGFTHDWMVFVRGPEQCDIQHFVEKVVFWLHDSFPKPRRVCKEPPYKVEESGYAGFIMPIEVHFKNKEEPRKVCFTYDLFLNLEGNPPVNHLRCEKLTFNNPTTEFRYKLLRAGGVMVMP", "assay": "AlphaScreen assay, ENL YEATS-H3K9ac interaction", "format": "binding"}, "[9]": {"test_system": "xenograft leukemia models", "details": "cited from earlier work"}, "ENL [10]": {"test_system": "ENL", "details": "cited from earlier work"}, "IKZF1": {"test_system": "IKZF1", "details": "cited from earlier work"}, "MV4;11 cells [11]": {"test_system": "MV4;11 cells", "assay": "Drug synergy test, MS41 with doxorubicin", "format": "cell-based, human", "details": "MV4;11, cotreatment, 6 days", "outline": "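MV4;11 cells were given DMSO, test compound, doxorubicin, or the combination at graded concentrations for 6 days. Viability was read by CellTiter-Glo luminescence.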"}},
  "note": "Peptide text beside a SMILES is read from it. * marks the point of attachment. Cbz = O=C(OCc1ccccc1)*",
  "data": [
    {"smiles": "Cc1ncsc1-c1ccc(CNC(=O)[C@@H]2C[C@@H](O)CN2C(=O)[C@@H](NC(=O)CCOCCNC(=O)c2ccc3c(c2)[C@H](NC(=O)c2cc(-c4ccc(C(=O)N(C)C)c(O)c4)on2)CC3)C(C)(C)C)cc1", "note": "[compound 1]", "values": [
      {"measurement": "antitumor activity", "setting": "[1]", "result": "exhibiting antitumor activity"}
    ]},
    {"smiles": "CC(C)C[C@@H](C=O)NC(=O)[C@H](CC(C)C)NC(=O)[C@H](CC(C)C)NC(=O)OCc1ccccc1", "note": "[MG132] (Cbz-Leu-Leu-Leu-aldehyde)", "values": [
      {"measurement": "effect of pretreatment on MS41-mediated ENL degradation", "setting": "ENL [2]", "result": "effectively blocked"}
    ]},
    {"smiles": "Cc1ncsc1-c1ccc(CNC(=O)[C@@H]2C[C@@H](O)CN2C(=O)[C@@H](NC(=O)C2(C#N)CC2)C(C)(C)C)cc1", "note": "[VH298]", "values": [
      {"measurement": "effect of pretreatment on MS41-mediated ENL degradation", "setting": "ENL [2]", "result": "hindered MS41-mediated ENL degradation"}
    ]},
    {"smiles": "Cc1ncsc1-c1ccc([C@H](C)NC(=O)[C@H]2C[C@H](O)CN2C(=O)[C@@H](NC(=O)CCCCCCCCCNC(=O)c2ccc3c(c2)[C@H](NC(=O)c2cc(-c4ccc(C(=O)N(C)C)c(O)c4)on2)CC3)C(C)(C)C)cc1", "note": "[MS41N]", "values": [
      {"measurement": "cell growth suppression", "setting": "RS4;11 cells", "result": "did not suppress cell growth"},
      {"measurement": "mRNA levels of ENL (RT-qPCR)", "setting": "MV4;11 cells [3]", "result": "did not affect mRNA levels of ENL"},
      {"measurement": "apoptosis", "setting": "MV4;11 cells [4]", "result": "had no such effects"},
      {"measurement": "cell cycle profile", "setting": "MV4;11 cells [4]", "result": "had no such effects"},
      {"measurement": "cell growth suppression", "setting": "MV4;11 cells [5]", "result": "did not suppress cell growth"},
      {"measurement": "clonogenic potential (colony formation)", "setting": "KASUMI1 cells", "result": "but not MS41N or PFI-6"},
      {"measurement": "cell growth suppression", "setting": "SEMK2 cells", "result": "did not suppress cell growth"},
      {"measurement": "proteome-wide selectivity (change in protein abundance)", "setting": "MV4;11 cells [6]", "result": "did not substantially alter the abundance of any proteins"},
      {"measurement": "changes in gene expression (RNA-seq)", "setting": "MV4;11 cells [7]", "result": "did not induce substantial changes in gene expression"},
      {"measurement": "HOXA11 and HOXA13 gene expression induced by ENL mutants", "setting": "HEK293 cells", "result": "had no or only minor effects on HOXA11 and HOXA13 gene expression"},
      {"measurement": "endogenous ENL protein degradation (immunoblot)", "setting": "ENL [8]", "result": "did not induce ENL degradation, even at 10 μM"},
      {"measurement": "IC50", "setting": "ENL YEATS domain", "result": 117, "unit": "nM"}
    ]},
    {"smiles": "C[C@H]1CCCN1Cc1cc2cnc(NC(=O)c3ccc4c(cnn4C)c3)cc2[nH]1", "note": "[TDI-11055]", "values": [
      {"measurement": "in vivo efficacy", "setting": "[9]", "result": "in vivo efficacy in xenograft leukemia models"}
    ]},
    {"smiles": "NS(=O)(=O)OC[C@@H]1C[C@@H](n2ccc3c(N[C@H]4CCc5ccccc54)ncnc32)C[C@@H]1O", "note": "[MLN4924]", "values": [
      {"measurement": "effect of pretreatment on MS41-mediated ENL degradation", "setting": "ENL [2]", "result": "effectively blocked"}
    ]},
    {"smiles": "O=C(COc1cccc2c1C(=O)N(C1CCC(=O)NC1=O)C2=O)NCCOCCOCCNS(=O)(=O)Nc1cccc(-c2cn3cc(C(=O)NC4CCC4)ccc3n2)c1", "note": "(centres unmarked) [SR-1114]", "values": [
      {"measurement": "ENL depletion", "setting": "ENL [10]", "result": "able to induce ENL depletion"},
      {"measurement": "IKZF1 degradation (off-target)", "setting": "IKZF1", "result": "concurrent degradation of IKZF1"}
    ]},
    {"smiles": "COc1cccc2c1C(=O)c1c(O)c3c(c(O)c1C2=O)C[C@@](O)(C(=O)CO)C[C@@H]3O[C@H]1C[C@H](N)[C@H](O)[C@H](C)O1", "note": "[doxorubicin]", "values": [
      {"measurement": "interaction of MS41 and doxorubicin (Bliss independence model)", "setting": "MV4;11 cells [11]", "result": "strong synergistic effect"}
    ]}
  ]
}
